Laboratory results: ChEMBL document CHEMBL3232746, “Diamidine compounds for selective inhibition of protein arginine methyltransferase 1” (J Med Chem, 2014)
Activity calls are given as the source filed them. The calls are words filed in the database; no cut-off is given here.

Legend:
[1] = biological target: T1, Histone-arginine methyltransferase CARM1 (Homo sapiens, UniProt Q86X55); experiment: Inhibition of GST-tagged CARM1 (unknown origin) using [3H]SAM and histone H3.1 as substrate at 20 uM after 1 hr by P81 filter binding assay
T1 sequence (Q86X55 whole entry): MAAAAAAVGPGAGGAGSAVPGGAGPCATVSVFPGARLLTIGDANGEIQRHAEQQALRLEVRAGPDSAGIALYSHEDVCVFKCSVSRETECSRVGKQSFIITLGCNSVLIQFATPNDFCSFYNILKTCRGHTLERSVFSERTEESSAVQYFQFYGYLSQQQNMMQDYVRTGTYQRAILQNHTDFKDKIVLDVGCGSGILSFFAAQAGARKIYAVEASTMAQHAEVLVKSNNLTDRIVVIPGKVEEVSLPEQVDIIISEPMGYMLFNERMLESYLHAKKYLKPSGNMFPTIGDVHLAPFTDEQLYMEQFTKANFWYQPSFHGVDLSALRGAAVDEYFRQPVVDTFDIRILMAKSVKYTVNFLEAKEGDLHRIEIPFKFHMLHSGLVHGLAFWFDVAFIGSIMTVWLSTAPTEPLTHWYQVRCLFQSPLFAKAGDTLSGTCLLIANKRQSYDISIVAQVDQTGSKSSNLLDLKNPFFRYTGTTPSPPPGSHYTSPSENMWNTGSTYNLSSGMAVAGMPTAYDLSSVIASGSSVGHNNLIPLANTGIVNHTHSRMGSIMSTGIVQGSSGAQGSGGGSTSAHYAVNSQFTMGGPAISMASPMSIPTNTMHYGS

[2] = biological target: Protein arginine N-methyltransferase 6 (Homo sapiens, UniProt Q96LA8); experiment: Inhibition of His6x-tagged PRMT6 (unknown origin) using [3H]SAM and histone H3.1 as substrate at 20 uM after 1 hr by P81 filter binding assay
Procedure, shortened: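 P81 filter-binding assay with 1 μM histone H3.1 as acceptor and 0.5 μM [3H]SAM in 50 mM HEPES pH 8.0, 50 mM NaCl, 1 mM EDTA, 0.5 mM DTT; enzyme, SAM and inhibitor preincubated 5 min, then substrate added; 1 h at 30 °C; methylation by scintillation counting.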

[3] = biological target: T2, Protein arginine N-methyltransferase 5 (Homo sapiens, UniProt O14744); experiment: Inhibition of HA-tagged recombinant PRMT5 (unknown origin) expressed in HEK293T cells using [3H]SAM and histone H4 (1 to 20) as substrate after 8 mins by P81 filter binding assay; parameters: species or system HEK-293T
Procedure, shortened: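 HA-PRMT5 from HEK293T co-transfected with PRMT5 and WDR77 plasmids, HA-bead purified; 0.04 μM enzyme, 0.5 μM [3H]SAM, 1 μM H4(1–20) in HEPES pH 8.0 buffer; inhibitor preincubated with enzyme and SAM 5 min before peptide start; 8 min at 30 °C; P81 disks washed in NaHCO3 pH 9.0, scintillation counted; IC50 over varied inhibitor concentrations.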

[4] = biological target: T3, Protein arginine N-methyltransferase 1 (Homo sapiens, UniProt Q99873); experiment: Inhibition of His6x-tagged recombinant PRMT1 (unknown origin) expressed in Escherichia coli BL21(DE3) using [3H]SAM and histone H4 (1 to 20) as substrate after 8 mins by P81 filter binding assay
Target sequence in this assay (Q99873 whole entry): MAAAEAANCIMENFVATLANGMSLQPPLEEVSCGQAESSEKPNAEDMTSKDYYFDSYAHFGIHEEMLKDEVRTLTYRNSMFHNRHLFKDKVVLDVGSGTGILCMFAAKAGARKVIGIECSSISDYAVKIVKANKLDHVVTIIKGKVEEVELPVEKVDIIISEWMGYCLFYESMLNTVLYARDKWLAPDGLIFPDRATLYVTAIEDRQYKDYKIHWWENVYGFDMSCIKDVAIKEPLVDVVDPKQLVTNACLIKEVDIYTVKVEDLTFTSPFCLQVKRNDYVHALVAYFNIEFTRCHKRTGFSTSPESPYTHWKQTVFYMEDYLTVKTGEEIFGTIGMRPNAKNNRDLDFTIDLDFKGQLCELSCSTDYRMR

[5] = biological target: T2, Protein arginine N-methyltransferase 5; experiment: Inhibition of HA-tagged recombinant PRMT5 (unknown origin) expressed in HEK293T cells using [3H]SAM and histone H4 (1 to 20) as substrate at 20 uM after 8 mins by P81 filter binding assay
Procedure, shortened: (§1)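 Enzyme 0.04 μM (His-PRMT1 purified on Ni-NTA, or HA-PRMT5 co-expressed with WDR77 in 293T and purified on HA beads). Assay used 0.5 μM [3H]SAM and 1 μM H4(1–20) in 50 mM HEPES pH 8.0, 50 mM NaCl, 1 mM EDTA, 0.5 mM DTT. Preincubation 5 min at room temperature, then 8 min at 30 °C. P81 filter binding with scintillation counting. Compared with no-inhibitor control.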

[6] = biological target: T3, Protein arginine N-methyltransferase 1; experiment: Inhibition of His6x-tagged recombinant PRMT1 (unknown origin) expressed in Escherichia coli BL21(DE3) using [3H]SAM and histone H4 (1 to 20) as substrate at 20 uM after 8 mins by P81 filter binding assay; procedure, shortened: as §1
Target sequence in this assay (Q99873 whole entry, looked up): as the sequence (Q99873 whole entry) above

[7] = biological target: T3, Protein arginine N-methyltransferase 1; experiment: Uncompetitive inhibition of His6x-tagged recombinant PRMT1 (unknown origin) expressed in Escherichia coli BL21(DE3) using [3H]SAM and histone H4 (1 to 20) as substrate by double reciprocal plot analysis
Procedure, shortened: (§2)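 Radiometric P81 filter-binding kinetics in 50 mM HEPES pH 8.0, 50 mM NaCl, 1 mM EDTA, 0.5 mM DTT, 30 °C; inhibitor at 0, 10, 20, 30, 40 μM; initial velocities with H4-20 varied at 3 μM [3H]SAM, or [3H]SAM varied at 15 μM H4-20; Michaelis–Menten and double-reciprocal analysis giving Kis and Kii.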
Target sequence in this assay (Q99873 whole entry, looked up): as the sequence (Q99873 whole entry) above

[8] = biological target: T3, Protein arginine N-methyltransferase 1; experiment: Competitive inhibition of His6x-tagged recombinant PRMT1 (unknown origin) expressed in Escherichia coli BL21(DE3) using [3H]SAM and histone H4 (1 to 20) as substrate by double reciprocal plot analysis; procedure, shortened: as §2
Target sequence in this assay (Q99873 whole entry, looked up): as the sequence (Q99873 whole entry) above

MOLM-13 = experiment: Antiproliferative activity against human MOLM13 cells with MLL-AF9 translocation assessed as cell viability at 20 uM measured everyday for 3 days by CellTiter-Glo assay; assay type: functional, cell-based
Procedure, shortened: (§3)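 RPMI + 10% FBS culture; 1000–1500 cells seeded per well; 20 μM compound or matching DMSO volume added; CellTiter-Glo luminescence read at 0, 24, 48, 72 h after treatment; viability expressed as percent of viable cells relative to DMSO-treated control.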

HL-60 = experiment: Antiproliferative activity against human HL60 cells with PML-RAR alpha translocation assessed as cell viability at 20 uM measured everyday for 3 days by CellTiter-Glo assay; assay type: functional, cell-based; procedure, shortened: as §3
[9] = biological target: T3, Protein arginine N-methyltransferase 1; experiment: Inhibition of PRMT1 in human 293T cells assessed as reduction of GFP-ALY methylation by Western blot analysis; assay type: cell-based
Procedure, shortened: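 GFP-ALY stably expressing 293T cells in DMEM + 10% FBS, treated 15 h with 20 μM compound; lysed on ice in NP-40 buffer; GFP-ALY pulled down on GFP antibody beads; SDS-PAGE and Western blot with ASYM24 methylarginine antibody, equal GFP-ALY loading.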
Target sequence in this assay (Q99873 whole entry, looked up): as the sequence (Q99873 whole entry) above

HEL = experiment: Antiproliferative activity against human HEL cells harboring JAK2 V617F mutant assessed as cell viability at 20 uM measured everyday for 3 days by CellTiter-Glo assay; assay type: functional, cell-based; procedure, shortened: as §3
[10] = biological target: T3, Protein arginine N-methyltransferase 1; experiment: Inhibition of His6x-tagged recombinant PRMT1 (unknown origin) expressed in Escherichia coli BL21(DE3) using fluorescein-labeled histone H4 (1 to 20) as substrate at 10 to 50 uM after 8 mins by competitive fluorescence anisotropy binding assay
Procedure, shortened: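 0.2 μM fluorescein-labelled H4(1–20) and 2 μM PRMT1 in P81 assay buffer (HEPES pH 8.0); inhibitor titrated in until signal plateaued; anisotropy read at excitation 498 nm, emission 524 nm.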
Target sequence in this assay (Q99873 whole entry, looked up): as the sequence (Q99873 whole entry) above

CMY = experiment: Antiproliferative activity against human CMY cells harboring trisomy 21 assessed as cell viability at 20 uM measured everyday for 3 days by CellTiter-Glo assay; assay type: functional, cell-based; procedure, shortened: as §3
Homo sapiens = species on record: Homo sapiens; experiment: Antiproliferative activity against human CHRF-288-11 cells harboring trisomy 21 assessed as cell viability at 20 uM measured everyday for 3 days by CellTiter-Glo assay; assay type: functional, cell-based; procedure, shortened: as §3
Jurkat = experiment: Antiproliferative activity against human Jurkat cells assessed as cell viability at 20 uM measured everyday for 3 days by CellTiter-Glo assay; assay type: functional, cell-based; procedure, shortened: as §3

Chain of Protein arginine N-methyltransferase 6 (Q96LA8 whole entry): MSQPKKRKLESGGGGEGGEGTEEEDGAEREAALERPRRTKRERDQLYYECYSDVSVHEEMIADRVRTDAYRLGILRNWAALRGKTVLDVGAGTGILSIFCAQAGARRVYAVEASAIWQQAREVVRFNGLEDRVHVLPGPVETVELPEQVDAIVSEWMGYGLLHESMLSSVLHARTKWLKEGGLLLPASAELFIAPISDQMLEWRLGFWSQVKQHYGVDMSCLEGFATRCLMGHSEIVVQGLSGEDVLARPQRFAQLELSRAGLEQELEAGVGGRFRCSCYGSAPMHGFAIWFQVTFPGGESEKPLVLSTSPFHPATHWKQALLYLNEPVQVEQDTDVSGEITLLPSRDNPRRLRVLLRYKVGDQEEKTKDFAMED
T2 sequence (O14744 whole entry): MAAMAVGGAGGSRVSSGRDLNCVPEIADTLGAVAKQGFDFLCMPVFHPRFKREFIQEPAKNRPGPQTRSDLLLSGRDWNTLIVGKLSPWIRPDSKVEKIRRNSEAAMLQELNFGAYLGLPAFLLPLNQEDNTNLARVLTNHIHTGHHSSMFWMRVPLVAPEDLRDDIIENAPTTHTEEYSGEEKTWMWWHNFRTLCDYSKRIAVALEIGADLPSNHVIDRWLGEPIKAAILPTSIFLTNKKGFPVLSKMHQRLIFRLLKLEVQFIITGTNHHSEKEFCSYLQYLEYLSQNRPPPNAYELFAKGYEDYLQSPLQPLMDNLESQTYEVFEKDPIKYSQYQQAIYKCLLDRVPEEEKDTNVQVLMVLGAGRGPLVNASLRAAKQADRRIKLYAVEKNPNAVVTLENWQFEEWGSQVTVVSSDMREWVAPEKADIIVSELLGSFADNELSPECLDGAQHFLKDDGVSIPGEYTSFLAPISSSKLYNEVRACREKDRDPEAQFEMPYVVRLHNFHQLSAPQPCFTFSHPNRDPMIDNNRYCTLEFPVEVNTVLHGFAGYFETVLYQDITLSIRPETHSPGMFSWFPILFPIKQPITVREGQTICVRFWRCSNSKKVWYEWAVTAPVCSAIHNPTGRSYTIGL

| Structure (SMILES) | IC50 [1] | IC50 [2] | IC50 [3] | IC50 [4] | inhibition [5] | inhibition [6] | other results |
| --- | --- | --- | --- | --- | --- | --- | --- |
| N=C(N)c1ccc(-c2ccc(-c3ccc(C(=N)N)nc3)o2)cc1 | > 400 µM | 211 µM | 186 µM | 7.2 µM | – | – | – |
| N=C(N)c1ccc(-c2ccc(-c3ccc(C(=N)N)c(F)c3)o2)cc1F | – | – | – | – | Active | Active | – |
| N=C(N)c1ccc(-c2ccc(-c3ccc(C(=N)N)cc3)o2)cc1 [FURAMIDINE] | > 400 µM | 283 µM | 166 µM | 9.4 µM | 11% | > 75% | Kii [7]: 26 µM; Kis [8]: 2.6 µM; inhibition (MOLM-13): Active; inhibition (HL-60): Active; inhibition [9]: Active; inhibition (HEL): inactive; inhibition [10]: Active; inhibition (CMY): Active; inhibition (Homo sapiens): Active; inhibition (Jurkat): Active |
| N=C(N)c1ccc(-c2ccc(-c3ccc(OCCCCCCCCOc4ccc(-c5ccc(-c6ccc(C(=N)N)cc6)o5)cc4)cc3)o2)cc1 | – | – | – | – | > 85% | > 85% | – |
| N=C(N)c1ccc(/C=C/c2ccc(C(=N)N)cc2)cc1 [STILBAMIDINE] | 400 µM | 173 µM | 44.1 µM | – | – | – | – |
